Test results from ChEMBL document CHEMBL1275429, “Pharmacodynamic characterization of ceftobiprole in experimental pneumonia caused by phenotypically diverse Staphylococcus aureus strains” (Antimicrob Agents Chemother, 2008).
Converted amounts (≈) assume the structure as drawn.

Assays:
[1] = Elimination half life in neutropenic BALB/cAnNCr mouse infected with Staphylococcus aureus at 1 mg/kg, sc administered as single dose after 6 hrs of infection; format: ADME, organism-based; set-up: dose 1 mg/kg, route subcutaneous; settings: in vivo
Summary of the method: (§1)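 Neutropenic female mice (cyclophosphamide i.p. 250 mg/kg day −4, 100 mg/kg day −1) with HA-MRSA 56 pneumonia (oral inoculum, 10^7 CFU/ml in 3% mucin). Single s.c. dose in sterile water. Plasma by intracardiac puncture at 0.25–4 h, six mice per time point, stabilized with citric acid. Assayed by validated HPLC (LOQ 0.01 µg/ml). Parameters from one-compartment analysis.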

[2] = Tmax in neutropenic BALB/cAnNCr mouse infected with Staphylococcus aureus at 25 mg/kg, sc administered as single dose after 6 hrs of infection; format: ADME, organism-based; set-up: dose 25 mg/kg, route subcutaneous; settings: in vivo; summary of the method: as §1
[3] = Cmax in neutropenic BALB/cAnNCr mouse infected with Staphylococcus aureus at 1 mg/kg, sc administered as single dose after 6 hrs of infection; format: ADME, organism-based; set-up: dose 1 mg/kg, route subcutaneous; settings: in vivo; summary of the method: as §1
[4] = fT>MIC required for stasis inhibition of community acquired methicillin-resistant Staphylococcus aureus 146 infection in neutropenic BALB/cAnNCr mouse; format: functional
Summary of the method: (§2)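 Same neutropenic murine pneumonia model, with 24-h lung log10 CFU change (5 mice per group; 1–25 mg/kg s.c., 1–5 times daily). […] ED50, ED80 and stasis exposures were taken from a sigmoid Emax fit for each isolate.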

[5] = fT>MIC required for 80% inhibition of methicillin-susceptible Staphylococcus aureus 25923 infection in neutropenic BALB/cAnNCr mouse; format: functional
[6] = fT>MIC required for 80% inhibition of community acquired methicillin-resistant Staphylococcus aureus 144 infection in neutropenic BALB/cAnNCr mouse; format: functional; summary of the method: as §2
[7] = tested on: Staphylococcus aureus; assay: Antimicrobial activity against community acquired methicillin-resistant Staphylococcus aureus 147 by broth microdilution method; format: functional
Summary of the method: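 Broth microdilution run in triplicate following CLSI guidelines. Isolates were stored at –80°C in double-strength skim milk and subcultured twice on Trypticase soy agar with 5% sheep blood before testing.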

[8] = Elimination half life in neutropenic BALB/cAnNCr mouse infected with Staphylococcus aureus at 25 mg/kg, sc administered as single dose after 6 hrs of infection; format: ADME, organism-based; set-up: dose 25 mg/kg, route subcutaneous; settings: in vivo; summary of the method: as §1
[9] = fT>MIC in neutropenic BALB/cAnNCr mouse plasma infected with Staphylococcus aureus at 1 to 25 mg/kg, sc administered 1 to 5 times/day after 24 hrs HPLC; format: functional; settings: route subcutaneous
Summary of the method: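 Exposure indices used free plasma drug, correcting with 19% mouse protein binding supplied by the sponsor. The regimens were s.c. 1–25 mg/kg given 1–5 times daily for 24 h to neutropenic mice with S. aureus pneumonia. MICs were determined in triplicate by CLSI broth microdilution. PK came from the single-dose HPLC study.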

[10] = Cmax in neutropenic BALB/cAnNCr mouse infected with Staphylococcus aureus at 10 mg/kg, sc administered as single dose after 6 hrs of infection; format: ADME, organism-based; set-up: dose 10 mg/kg, route subcutaneous; settings: in vivo; summary of the method: as §1
[11] = fT>MIC required for stasis inhibition of hospital acquired methicillin-resistant Staphylococcus aureus 149 infection in neutropenic BALB/cAnNCr mouse; format: functional; summary of the method: as §2
[12] = AUC (0 to infinity) in neutropenic BALB/cAnNCr mouse infected with Staphylococcus aureus at 10 mg/kg, sc administered as single dose after 6 hrs of infection; format: ADME, organism-based; set-up: time infinity, dose 10 mg/kg, route subcutaneous; settings: plasma; summary of the method: as §1
[13] = fT>MIC required for 50% inhibition of community acquired Staphylococcus aureus 147 infection in neutropenic BALB/cAnNCr mouse; format: functional
[14] = tested on: Staphylococcus aureus; assay: Antimicrobial activity against community acquired methicillin-resistant Staphylococcus aureus 147 infected in BALB/cAnNCr mouse assessed as decrease in bacterial density in lungs at 1 to 25 mg/kg, sc administered as 1 to 5 times/day after 24 hrs […] relative to control; format: functional; settings: route subcutaneous
Summary of the method: (§3)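 Female BALB/cAnNCr mice (7–9 weeks) were made neutropenic with cyclophosphamide i.p. at 250 mg/kg on day −4 and 100 mg/kg on day −1. Under isoflurane, mice received an oral inoculum in 3% mucin/saline, with nostrils blocked until aspiration. Drug (1–25 mg/kg s.c., once to five times daily, water vehicle) or sham started 6 h post-inoculation. Lungs were harvested at 24 h, homogenized and plated on blood and Columbia agar at 35°C. Mean log10 CFU/ml was compared with the 0-h untreated baseline; 5 mice per group.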

[15] = tested on: Staphylococcus aureus; assay: Antimicrobial activity against hospital acquired methicillin-resistant Staphylococcus aureus 149 infected in BALB/cAnNCr mouse assessed as decrease in bacterial density in lungs at 1 to 25 mg/kg, sc administered as 1 to 5 times/day after 24 hrs […] relative to control; format: functional; settings: route subcutaneous; summary of the method: as §3
[16] = fCmax/MIC required for 50% inhibition of Staphylococcus aureus infection in neutropenic BALB/cAnNCr mouse; format: functional
[17] = Cmax in neutropenic BALB/cAnNCr mouse infected with Staphylococcus aureus at 25 mg/kg, sc administered as single dose after 6 hrs of infection; format: ADME, organism-based; set-up: dose 25 mg/kg, route subcutaneous; settings: in vivo; summary of the method: as §1
[18] = fT>MIC required for stasis inhibition of methicillin-suceptible Staphylococcus aureus 29213 infection in neutropenic BALB/cAnNCr mouse; format: functional
[19] = Elimination clearance in neutropenic BALB/cAnNCr mouse infected with Staphylococcus aureus at 10 mg/kg, sc administered as single dose after 6 hrs of infection; format: ADME, organism-based; set-up: dose 10 mg/kg, route subcutaneous; settings: in vivo; summary of the method: as §1
[20] = fT>MIC required for 80% inhibition of hospital acquired methicillin-resistant Staphylococcus aureus 152 infection in neutropenic BALB/cAnNCr mouse; format: functional; summary of the method: as §2
[21] = Elimination clearance in neutropenic BALB/cAnNCr mouse infected with Staphylococcus aureus at 2.5 mg/kg, sc administered as single dose after 6 hrs of infection; format: ADME, organism-based; set-up: dose 2.5 mg/kg, route subcutaneous; settings: in vivo
Summary of the method: (§4)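 Female BALB/cAnNCr mice (7-9 weeks, 15-22 g) made neutropenic with cyclophosphamide, 250 mg/kg i.p. on day -4 and 100 mg/kg i.p. on day -1. Infected by oral aspiration of HA-MRSA 56 (10^7 CFU/ml in 3% mucin/saline). Single s.c. dose in sterile water given 6 h post-challenge. Plasma (EDTA, citric acid-stabilized) taken at 0.25-4 h, six mice per time point. Assayed by validated HPLC (LOQ 0.01 µg/ml); one-compartment analysis.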

[22] = Tmax in neutropenic BALB/cAnNCr mouse infected with Staphylococcus aureus at 2.5 mg/kg, sc administered as single dose after 6 hrs of infection; format: ADME, organism-based; set-up: dose 2.5 mg/kg, route subcutaneous; settings: in vivo; summary of the method: as §4
[23] = fT>MIC required for 50% inhibition of hospital acquired Staphylococcus aureus 149 infection in neutropenic BALB/cAnNCr mouse; format: functional
[24] = fT>MIC required for 50% inhibition of methicillin-susceptible Staphylococcus aureus 29213 infection in neutropenic BALB/cAnNCr mouse; format: functional
[25] = tested on: Staphylococcus aureus; assay: Antimicrobial activity against Staphylococcus aureus infected in BALB/cAnNCr mouse assessed as decrease in bacterial density in lungs relative to control at 1 to 25 mg/kg, sc administered as 1 to 5 times/day after 24 hrs […]; format: functional; settings: dose mg/kg 1-5; route subcutaneous
Summary of the method: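 Neutropenic mice given oral S. aureus inoculum (10^7 CFU/ml in 3% mucin). s.c. dosing of 1–25 mg/kg, once to five times daily, began 6 h post-infection and ran 24 h, five mice per group, with sham-treated controls. Lung homogenates were plated on blood and Columbia agar at 35°C up to 48 h. Log10 CFU/ml at 24 h was compared with untreated controls.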

Question: With `Nc1nc(/C(=N/O)C(=O)N[C@@H]2C(=O)N3C(C(=O)O)=C(/C=C4\CCN([C@@H]5CCNC5)C4=O)CS[C@H]23)ns1` [CEFTOBIPROLE] as the compound, how does the half-life [1] read?
Answer: The half-life was 15 min.

Question: And the Tmax [2]?
Answer: Its Tmax is 28.2 min.

Question: And the Cmax [3]?
Answer: Its Cmax is 1740 ng/mL.

Question: And the “fT>MIC” value [4]?
Answer: The value was 5.6%.

Question: What about the “fT>MIC” value [5] of the same compound?
Answer: Its value is 10.2%.

Question: What about the “fT>MIC” value [6] of the same compound?
Answer: The value was 14.3%.

Question: And the MIC [7]?
Answer: The MIC was 1 µg/mL (≈ 1.87 µM).

Question: What about the half-life [8] of the same compound?
Answer: Its half-life is 24 min.

Question: What about the “fT>MIC” value [9] of the same compound?
Answer: The value was 3%.

Question: And the Cmax [10]?
Answer: The Cmax was 19800 ng/mL.

Question: And the “fT>MIC” value [11]?
Answer: The value was 6.6%.

Question: What about the AUC(0-inf) [12] of the same compound?
Answer: Its AUC(0-inf) is 15800 ng·h/mL.

Question: And the “fT>MIC” value [13]?
Answer: Its value is 17.1%.

Question: What about the log10cfu [14] of the same compound?
Answer: Its log10cfu is 3.2.

Question: And the log10cfu [15]?
Answer: The log10cfu was 4.1.

Question: What about the fCmax/MIC [16] of the same compound?
Answer: Its fCmax/MIC is 2.

Question: And the Cmax [17]?
Answer: The Cmax was 38600 ng/mL.

Question: What about the “fT>MIC” value [18] of the same compound?
Answer: Its value is 13.3%.

Question: What about the CL/F [19] of the same compound?
Answer: The CL/F was 10.5 mL/min/kg.

Question: What about the “fT>MIC” value [20] of the same compound?
Answer: The value was 15.9%.

Question: What about the CL/F [21] of the same compound?
Answer: Its CL/F is 16.2 mL/min/kg.

Question: And the Tmax [22]?
Answer: The Tmax was 24.6 min.

Question: And the “fT>MIC” value [23]?
Answer: Its value is 8.6%.

Question: What about the “fT>MIC” value [24] of the same compound?
Answer: The value was 14.8%.

Question: And the log10cfu [25]?
Answer: Its log10cfu is 2.5.
